Laboratory results as given in ChEMBL document CHEMBL3875206, “Design, synthesis and biological evaluation of 4'-aminochalcone-rivastigmine hybrids as multifunctional agents for the treatment of Alzheimer's disease” (Bioorg Med Chem, 2017).
pIC50: −log10 of the molar value.

Legend:
[1] = Inhibition of Cu2+-mediated aggregation of amyloid beta (1-42) (unknown origin) at 25 uM after 24 hrs by thioflavin T fluorescence-based fluorimetric method relative to control; type: functional
Outline: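 HFIP-pretreated Aβ1-42 (25 µM) was incubated with Cu2+ (25 µM), with or without compound (25 µM final), in 20 mM HEPES/150 mM NaCl pH 6.6 at 37 °C for 24 h. 5 µM ThT in 50 mM glycine-NaOH pH 8.5 was then added. Fluorescence was read at ex 446/em 490 nm. Percent inhibition was taken versus no-inhibitor control after background subtraction, in triplicate.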

[2] = target: Acetylcholinesterase (Electrophorus electricus, UniProt O42275); assay: Inhibition of electric eel AChE using acetylthiocholine iodide as substrate incubated for 15 mins by Ellman's method
Sequence of Acetylcholinesterase (O42275 whole entry): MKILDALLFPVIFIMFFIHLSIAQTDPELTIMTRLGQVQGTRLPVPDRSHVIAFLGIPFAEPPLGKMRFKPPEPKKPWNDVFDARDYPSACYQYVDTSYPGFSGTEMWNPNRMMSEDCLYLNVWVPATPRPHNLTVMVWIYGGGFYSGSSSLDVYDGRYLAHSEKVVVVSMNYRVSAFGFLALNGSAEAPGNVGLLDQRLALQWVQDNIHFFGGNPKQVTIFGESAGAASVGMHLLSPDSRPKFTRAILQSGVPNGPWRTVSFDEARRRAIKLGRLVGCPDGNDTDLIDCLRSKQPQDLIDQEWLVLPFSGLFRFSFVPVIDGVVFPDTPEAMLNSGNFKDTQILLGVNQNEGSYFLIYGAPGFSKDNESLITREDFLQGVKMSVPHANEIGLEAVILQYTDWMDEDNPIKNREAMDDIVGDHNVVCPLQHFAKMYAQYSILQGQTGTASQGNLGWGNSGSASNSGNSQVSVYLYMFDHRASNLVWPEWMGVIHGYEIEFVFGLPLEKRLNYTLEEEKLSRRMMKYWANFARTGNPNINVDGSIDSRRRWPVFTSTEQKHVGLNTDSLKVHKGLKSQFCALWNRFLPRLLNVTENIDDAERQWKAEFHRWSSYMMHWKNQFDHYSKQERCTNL
Outline: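 Ellman spectrophotometric assay: electric eel AChE 0.05 U/mL final, acetylthiocholine iodide 1 mmol/L, phosphate buffer pH 8.0, range of compound concentrations.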

[3] = target: T1, Amine oxidase [flavin-containing] B (Homo sapiens, UniProt P27338); assay: Inhibition of recombinant human MAO-B expressed in baculovirus infected High 5 insect cells using kynuramine as substrate incubated for 30 mins by spectrofluorometric method; type: cell-based
T1 sequence (P27338 whole entry): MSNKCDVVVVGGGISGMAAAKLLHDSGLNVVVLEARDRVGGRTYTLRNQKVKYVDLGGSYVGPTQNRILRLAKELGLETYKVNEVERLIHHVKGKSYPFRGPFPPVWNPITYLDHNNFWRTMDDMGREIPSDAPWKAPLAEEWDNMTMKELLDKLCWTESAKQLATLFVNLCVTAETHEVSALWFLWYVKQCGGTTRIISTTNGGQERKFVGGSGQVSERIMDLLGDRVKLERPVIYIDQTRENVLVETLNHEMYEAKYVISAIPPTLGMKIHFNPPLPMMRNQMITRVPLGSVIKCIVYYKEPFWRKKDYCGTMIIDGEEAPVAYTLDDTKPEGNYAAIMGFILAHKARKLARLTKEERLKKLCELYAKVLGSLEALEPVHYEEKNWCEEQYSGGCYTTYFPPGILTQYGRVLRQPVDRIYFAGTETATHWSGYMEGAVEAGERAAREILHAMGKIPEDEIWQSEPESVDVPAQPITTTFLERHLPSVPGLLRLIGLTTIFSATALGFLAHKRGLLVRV

[4] = species on record: Homo sapiens; assay: Selectivity index, ratio of IC50 for recombinant human MAO-A expressed in baculovirus infected High 5 insect cells to IC50 for recombinant human MAO-B expressed in baculovirus infected High 5 insect cells
Outline: (§1)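 Recombinant human MAO-A or MAO-B (7.5 µg/mL) with kynuramine substrate in 100 mM potassium phosphate pH 7.4 (KCl-isotonic), <4% DMSO, 30 min at 37 °C. Stopped with 2 N NaOH. Single-point inhibition at 10 µM. IC50 from six-concentration sigmoidal curves, triplicate. SI = IC50(MAO-A)/IC50(MAO-B).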

[5] = target: T2, Amine oxidase [flavin-containing] A (Homo sapiens, UniProt P21397); assay: Inhibition of recombinant human MAO-A expressed in baculovirus infected High 5 insect cells using kynuramine as substrate incubated for 30 mins by spectrofluorometric method
T2 sequence (P21397 whole entry): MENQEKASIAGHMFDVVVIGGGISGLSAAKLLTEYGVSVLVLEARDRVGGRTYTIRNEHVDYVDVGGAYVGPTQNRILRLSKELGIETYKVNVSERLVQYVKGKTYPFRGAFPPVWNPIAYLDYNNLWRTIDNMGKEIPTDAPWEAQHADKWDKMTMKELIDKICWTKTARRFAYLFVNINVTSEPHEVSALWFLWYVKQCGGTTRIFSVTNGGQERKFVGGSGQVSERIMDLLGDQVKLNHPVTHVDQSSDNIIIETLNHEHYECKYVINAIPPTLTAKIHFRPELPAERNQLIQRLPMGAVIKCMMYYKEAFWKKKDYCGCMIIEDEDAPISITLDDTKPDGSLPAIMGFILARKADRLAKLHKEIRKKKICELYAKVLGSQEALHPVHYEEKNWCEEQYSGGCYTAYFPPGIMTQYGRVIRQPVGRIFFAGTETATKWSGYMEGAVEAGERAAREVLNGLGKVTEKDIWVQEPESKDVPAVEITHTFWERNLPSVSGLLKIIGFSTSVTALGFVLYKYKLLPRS

[6] = Antioxidant activity assessed as trolox equivalents of AAPH radical scavenging activity at 5 uM preincubated for 15 mins followed by AAPH addition measured every 60 sec for 90 mins by ORAC-FL assay; type: functional
Outline: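 Peroxyl radicals generated by AAPH (12 mM final) at 37 °C in phosphate buffer pH 7.4 with fluorescein (150 nM final). Sample and fluorescein were preincubated 15 min before AAPH addition. Fluorescence (ex 485/em 535 nm) was read every 60 s for 90 min.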

[7] = target: Amyloid-beta precursor protein (Homo sapiens) (UniProt P05067); assay: Inhibition of self-induced aggregation of amyloid beta (1-42) (unknown origin) at 25 uM after 24 hrs by thioflavin T fluorescence-based fluorimetric method relative to control
Sequence of Amyloid-beta precursor protein (Homo sapiens) (P05067 whole entry): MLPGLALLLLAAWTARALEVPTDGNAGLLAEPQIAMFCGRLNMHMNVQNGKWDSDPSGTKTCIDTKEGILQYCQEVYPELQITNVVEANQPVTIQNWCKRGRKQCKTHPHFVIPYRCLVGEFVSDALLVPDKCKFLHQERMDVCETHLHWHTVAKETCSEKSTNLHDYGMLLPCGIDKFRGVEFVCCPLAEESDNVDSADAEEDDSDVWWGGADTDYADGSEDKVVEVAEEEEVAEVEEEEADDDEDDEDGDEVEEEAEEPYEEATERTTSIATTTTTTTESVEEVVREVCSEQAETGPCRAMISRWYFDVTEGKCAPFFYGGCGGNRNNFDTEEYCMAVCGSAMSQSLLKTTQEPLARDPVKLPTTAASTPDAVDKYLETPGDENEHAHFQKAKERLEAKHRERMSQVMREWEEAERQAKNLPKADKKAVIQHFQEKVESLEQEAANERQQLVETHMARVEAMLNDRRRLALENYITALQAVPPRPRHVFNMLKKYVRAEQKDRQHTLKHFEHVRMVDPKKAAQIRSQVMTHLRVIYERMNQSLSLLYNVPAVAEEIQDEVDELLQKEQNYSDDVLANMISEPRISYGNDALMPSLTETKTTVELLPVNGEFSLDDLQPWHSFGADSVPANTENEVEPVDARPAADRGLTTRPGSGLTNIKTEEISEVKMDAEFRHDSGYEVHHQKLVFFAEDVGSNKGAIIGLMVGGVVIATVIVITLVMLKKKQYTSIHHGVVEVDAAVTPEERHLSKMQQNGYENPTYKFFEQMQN
Outline: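 Aβ1-42 was pretreated in HFIP, dried and stocked in DMSO. Aβ1-42 (25 µM final) was incubated with compound (25 µM final) in 50 mM phosphate buffer pH 7.4 at 37 °C for 24 h. 5 µM ThT in 50 mM glycine-NaOH pH 8.5 was then added. Fluorescence was read at ex 446/em 490 nm. Inhibition = (1−IFi/IFc)×100 after background subtraction, in triplicate.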

[8] = Inhibition of rat serum BuChE at 50 uM using butyrylthiocholine iodide as substrate incubated for 15 mins by Ellman's method relative to control; conditions: 0.25 h
Outline: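 Ellman method with 25% rat serum as BuChE source, butyrylthiocholine iodide 1 mmol/L, phosphate buffer pH 7.4, absorbance at 405 nm. Compounds tested at 50 µM. […] Triplicate wells.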

[9] = target: T2, Amine oxidase [flavin-containing] A; assay: Inhibition of recombinant human MAO-A expressed in baculovirus infected High 5 insect cells at 10 uM using kynuramine as substrate incubated for 30 mins by spectrofluorometric method relative to control; conditions: 0.5 h
Outline: as §1, with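 “NaOH. 4-Hydroxyquinoline was measured fluorometrically (ex 310/em 400 nm) against a calibration curve.” for “NaOH.”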

[10] = target: T1, Amine oxidase [flavin-containing] B; assay: Inhibition of recombinant human MAO-B expressed in baculovirus infected High 5 insect cells 10 uM using kynuramine as substrate incubated for 30 mins by spectrofluorometric method relative to control; conditions: 0.5 h
Outline: as §1, with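 “NaOH. 4-Hydroxyquinoline was measured fluorometrically (ex 310/em 400 nm) against a calibration curve.” for “NaOH.”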

[11] = Inhibition of rat serum BuChE using butyrylthiocholine iodide as substrate incubated for 15 mins by Ellman's method
Outline: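 Rat serum BuChE (25% serum) by Ellman method, butyrylthiocholine iodide 1 mmol/L, phosphate buffer pH 7.4, read at 405 nm. Compound concentrations varied, each in triplicate.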

SMILES | inhibition [1] | pIC50 [2] | pIC50 [3] | Ratio IC50 [4] | pIC50 [5] | Activity [6] | inhibition [7] | inhibition (INH) [8] | inhibition at 10 µM [9] | inhibition at 10 µM [10] | pIC50 [11]
CN(C)C(=O)Oc1ccc(C(=O)/C=C/c2ccc(N(C)C)cc2)c(O)c1 | 77.9% | 4.49 | 5.61 | 4.11 | 4.99 | 2.62 µMequiv/µM | 90.8% | < 10% | – | – | –
CN(C)c1ccc(/C=C/C(=O)c2ccc(OC(=O)N3CCN(Cc4ccccc4)CC3)cc2O)cc1 | 94.2% | 4.67 | – | – | – | 3.51 µMequiv/µM | 89.4% | < 10% | 42.1% | 41.6% | –
CCN(C)C(=O)Oc1cccc([C@H](C)N(C)C)c1 [RIVASTIGMINE] | – | – | – | – | – | – | – | – | – | – | 5.54
CN(C)c1ccc(/C=C/C(=O)c2ccc(OC(=O)N3CCOCC3)cc2OC(=O)N2CCOCC2)cc1 | 41.4% | 4.24 | – | – | – | 1.85 µMequiv/µM | 33.3% | < 10% | 15% | 40.2% | –
O=C(/C=C/c1ccc(N2CCCCC2)cc1)c1ccc(OC(=O)N2CCCC2)cc1O | 59.8% | 4.97 | 6.11 | – | – | 1.2 µMequiv/µM | 57.2% | < 10% | 19.6% | – | –
CN(C)c1ccc(/C=C/C(=O)c2ccc(OC(=O)N3CCOCC3)cc2O)cc1 | 79.7% | 5.10 | – | – | – | 2.04 µMequiv/µM | 83.6% | < 10% | 34.6% | 42.3% | –
COc1cc(/C=C/C(=O)CC(=O)/C=C/c2ccc(O)c(OC)c2)ccc1O | 67.2% | – | – | – | – | – | – | – | – | – | –
CCN(CC)c1ccc(/C=C/C(=O)c2ccc(OC(=O)N3CCCC3)cc2O)cc1 | 67.1% | 4.93 | 5.17 | – | – | 1.02 µMequiv/µM | 67.8% | < 10% | 21% | – | –
CN1CCN(C(=O)Oc2ccc(C(=O)/C=C/c3ccc(N(C)C)cc3)c(O)c2)CC1 | 75.5% | 4.92 | – | – | – | 2.08 µMequiv/µM | 87.9% | < 10% | 49.5% | 25.1% | –
CN(C)c1ccc(/C=C/C(=O)c2ccc(O)cc2O)cc1 | 60.1% | 4.11 | 6.51 | 13.4 | 5.39 | 2 µMequiv/µM | 77.7% | < 10% | – | – | –
O=C(/C=C/c1ccc(N2CCOCC2)cc1)c1ccc(OC(=O)N2CCCC2)cc1O | 48.9% | 4.20 | 6.15 | > 14.1 | – | 0.51 µMequiv/µM | 44.4% | < 10% | 15.2% | – | –
CN(C)c1ccc(/C=C/C(=O)c2ccc(OC(=O)N3CCCCC3)cc2OC(=O)N2CCCCC2)cc1 | 23.8% | 4.49 | – | – | – | 2.41 µMequiv/µM | 38% | < 10% | 17% | 30.1% | –
CCN1CCN(C(=O)Oc2ccc(C(=O)/C=C/c3ccc(N(C)C)cc3)c(O)c2)CC1 | 89.2% | 5.06 | – | – | – | 2.54 µMequiv/µM | 83.2% | < 10% | 42.5% | 30% | –
CN(C)C(=O)Oc1ccc(C(=O)/C=C/c2ccc(N(C)C)cc2)c(OC(=O)N(C)C)c1 | 56.2% | < 4.00 | – | – | – | 2.16 µMequiv/µM | 34.7% | < 10% | 34.6% | 5.1% | –
CN(C)c1ccc(/C=C/C(=O)c2ccc(OC(=O)N3CCCC3)cc2OC(=O)N2CCCC2)cc1 | 26.3% | 4.52 | – | – | – | 2.45 µMequiv/µM | 48% | < 10% | 25.2% | 34.6% | –
CN(C)c1ccc(/C=C/C(=O)c2ccc(OC(=O)N3CCCCC3)cc2O)cc1 | 73.9% | 5.16 | – | – | – | 2.51 µMequiv/µM | 70.2% | < 10% | 27.8% | 31.1% | –
CCN(CC)C(=O)Oc1ccc(C(=O)/C=C/c2ccc(N(C)C)cc2)c(O)c1 | 49% | 4.76 | 5.46 | – | – | 2.2 µMequiv/µM | 76.7% | < 10% | 24.4% | – | –
O=C(/C=C/c1ccc(N2CCCC2)cc1)c1ccc(OC(=O)N2CCCC2)cc1O | 48.9% | 4.85 | 6.15 | – | – | 0.35 µMequiv/µM | 44.4% | < 10% | 15.2% | – | –
CCN(C)C(=O)Oc1ccc(C(=O)/C=C/c2ccc(N(C)C)cc2)c(O)c1 | 88% | 4.84 | 5.68 | > 4.76 | – | 3.14 µMequiv/µM | 98% | < 10% | 25.9% | – | –
